Measurements: ChEMBL document CHEMBL3120099, “Novel S1P(1) receptor agonists--part 2: from bicyclo[3.1.0]hexane-fused thiophenes to isobutyl substituted thiophenes” (J Med Chem, 2014)
Each block holds one compound with its values, some of them ahead of it. Activity calls are given as the source filed them. The rule behind the calls is not given here.

What was measured:
[1] = biological target: Sphingosine 1-phosphate receptor 1 (Homo sapiens, UniProt P21453); test: Agonist activity at human recombinant S1P1 receptor expressed in CHO cells assessed as membrane-bound 35S-GTPgammaS incubated 30 mins prior to substrate addition measured after 1 hr by topcount scintillation counting analysis; assay type: functional, cell-based
Sequence of Sphingosine 1-phosphate receptor 1 (P21453 whole entry): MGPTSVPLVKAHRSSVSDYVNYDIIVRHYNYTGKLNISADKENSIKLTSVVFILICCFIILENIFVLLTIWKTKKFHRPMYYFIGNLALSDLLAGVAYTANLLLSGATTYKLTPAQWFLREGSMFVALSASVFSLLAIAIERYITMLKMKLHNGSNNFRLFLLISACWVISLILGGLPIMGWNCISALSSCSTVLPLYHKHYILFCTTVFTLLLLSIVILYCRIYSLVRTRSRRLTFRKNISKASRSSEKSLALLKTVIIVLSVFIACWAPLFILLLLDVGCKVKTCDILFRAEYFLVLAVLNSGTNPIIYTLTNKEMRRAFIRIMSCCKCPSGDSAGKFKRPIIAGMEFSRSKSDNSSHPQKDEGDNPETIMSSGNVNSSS

Plasma [2] = test: AUC (0 to 6.4 hrs) in Wistar rat plasma at 10 mg/kg, po; assay type: ADME, organism-based; design: time < 6.4 hr, dose 10 mg/kg, route oral; conditions: in vivo
[3] = Cmax in Wistar rat mesenteric lymph at 10 mg/kg, po; assay type: ADME, organism-based, Mesenteric lymph node; design: dose 10 mg/kg, route oral
Method in brief: (§1)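 Male Wistar rats given 10 mg/kg orally in 5% DMSO/succinylated gelatin. At selected times, anesthesia with thiobutobarbital 150 mg/kg ip, laparotomy and thoracic lymph duct catheter. Mesenteric lymph collected for at least 10 min, with a plasma sample at mid-collection. Methanol precipitation, then LC-MS-MS with internal standard.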

[4] = Lipophilicity, log D of the compound at pH 7.4; assay type: physicochemical; conditions: buffer
[5] = Tmax in Wistar rat mesenteric lymph at 10 mg/kg, po; assay type: ADME, organism-based, Mesenteric lymph node; design: dose 10 mg/kg, route oral; method in brief: as §1
[6] = AUC (0 to 6.4 hrs) in Wistar rat mesenteric lymph at 10 mg/kg, po; assay type: ADME, organism-based, Mesenteric lymph node; design: time < 6.4 hr, dose 10 mg/kg, route oral; conditions: in vivo
[7] = Tmax in Wistar rat plasma at 10 mg/kg, po; assay type: ADME, organism-based; design: dose 10 mg/kg, route oral; method in brief: as §1
[8] = biological target: Sphingosine 1-phosphate receptor 3 (Homo sapiens, UniProt Q99500); test: Agonist activity at human recombinant S1P3 receptor expressed in CHO cells assessed as membrane-bound 35S-GTPgammaS incubated 30 mins prior to substrate addition measured after 1 hr by topcount scintillation counting analysis; assay type: functional, cell-based
Sequence of Sphingosine 1-phosphate receptor 3 (Q99500 whole entry): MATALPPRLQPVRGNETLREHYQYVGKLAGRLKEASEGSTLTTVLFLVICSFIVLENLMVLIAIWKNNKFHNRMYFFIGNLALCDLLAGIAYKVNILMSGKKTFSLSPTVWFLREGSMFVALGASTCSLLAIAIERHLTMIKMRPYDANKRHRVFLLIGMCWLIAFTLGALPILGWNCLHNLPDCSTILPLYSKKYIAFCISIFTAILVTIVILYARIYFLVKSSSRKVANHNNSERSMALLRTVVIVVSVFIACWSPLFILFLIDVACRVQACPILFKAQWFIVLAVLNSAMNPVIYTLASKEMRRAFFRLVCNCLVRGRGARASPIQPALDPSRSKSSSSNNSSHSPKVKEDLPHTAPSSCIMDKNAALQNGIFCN

[9] = Cmax in Wistar rat plasma at 10 mg/kg, po; assay type: ADME, organism-based; design: dose 10 mg/kg, route oral; method in brief: as §1
Plasma [10] = test: AUC (0 to 24 hrs) in Wistar rat plasma at 10 mg/kg, po; assay type: ADME, organism-based; design: time < 24 hr, dose 10 mg/kg, route oral; conditions: in vivo
[11] = AUC (0 to 24 hrs) in Wistar rat mesenteric lymph at 10 mg/kg, po; assay type: ADME, organism-based, Mesenteric lymph node; design: time < 24 hr, dose 10 mg/kg, route oral; conditions: in vivo
[12] = Drug uptake in Wistar rat mesenteric lymph at 10 mg/kg, po after 1 hr; assay type: ADME, organism-based, Mesenteric lymph node; design: dose 10 mg/kg, route oral; conditions: read-out: Drug uptake; method in brief: as §1
[13] = Plasma concentration in Wistar rat at 10 mg/kg, po after 1.7 hrs; assay type: ADME, organism-based; design: dose 10 mg/kg, route oral; method in brief: as §1
Rattus norvegicus [14] = test: Lymphopenic activity in Wistar rat assessed as reduction in blood lymphocyte count at 10 mg/kg, po after 144 hrs; assay type: functional
Method in brief: (§2)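 Normotensive male Wistar rats given 1–10 mg/kg by gavage in 5% DMSO/7.5% succinylated gelatin. Blood taken before and 3, 6 and 24 h after dosing, with later times for some compounds. Lymphocytes counted by hematology analyzer. % LC change calculated per animal relative to the predose value (=100%). Mean ± SEM.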

Rattus norvegicus [15] = test: Lymphopenic activity in Wistar rat assessed as reduction in blood lymphocyte count at 10 mg/kg, po after 24 hrs; assay type: functional; method in brief: as §2
[16] = Plasma concentration in Wistar rat at 10 mg/kg, po after 1 hr; assay type: ADME, organism-based; design: dose 10 mg/kg, route oral; method in brief: as §1
[17] = Plasma concentration in Wistar rat at 10 mg/kg, po after 3 days; assay type: ADME, organism-based; design: dose 10 mg/kg, route oral
Rattus norvegicus [18] = test: Clearance in Wistar rat at 1 mg/kg, iv; assay type: ADME, organism-based; design: dose 1 mg/kg, route intravenous; conditions: in vivo
Method in brief: (§3)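 Male Wistar rats (~250 g), jugular vein and carotid artery catheters implanted 2 days before dosing under isoflurane with buprenorphine analgesia. 1 mg/kg given as a 5 min jugular infusion in aqueous mixed micellar vehicle (phospholipids, bile acids). Serial EDTA blood sampling up to 24 h. Plasma analysed by LC-MS-MS after methanol precipitation. Noncompartmental analysis.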

[19] = Drug uptake in Wistar rat mesenteric lymph at 10 mg/kg, po after 3 hrs; assay type: ADME, organism-based, Mesenteric lymph node; design: dose 10 mg/kg, route oral; conditions: read-out: Drug uptake; method in brief: as §1
[20] = Half life in Wistar rat at 1 mg/kg, iv; assay type: ADME, organism-based; design: dose 1 mg/kg, route intravenous; conditions: in vivo; method in brief: as §3
[21] = Plasma concentration in Wistar rat at 10 mg/kg, po after 6 hrs; assay type: ADME, organism-based; design: dose 10 mg/kg, route oral
Rattus norvegicus [22] = test: Lymphopenic activity in Wistar rat assessed as reduction in blood lymphocyte count at 10 mg/kg, po after 72 hrs; assay type: functional; method in brief: as §2
[23] = Oral bioavailability in Wistar rat at 10 mg/kg; assay type: ADME, organism-based; conditions: in vivo
Method in brief: (§4)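 Male Wistar rats (~250 g), 10 mg/kg by gavage as a DMSO solution added to 7.5% succinylated gelatin in water (5% DMSO final). Sublingual blood under light isoflurane predose and at 0.5, 1, 2, 3, 4, 6, 8, 24 h into EDTA. Plasma LC-MS-MS after methanol precipitation. Noncompartmental parameters. Bioavailability referenced to 1 mg/kg iv.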

[24] = Plasma concentration in Wistar rat at 10 mg/kg, po after 3 hrs; assay type: ADME, organism-based; design: dose 10 mg/kg, route oral
[25] = Drug uptake in Wistar rat mesenteric lymph at 10 mg/kg, po after 2.3 hrs; assay type: ADME, organism-based, Mesenteric lymph node; design: dose 10 mg/kg, route oral; conditions: read-out: Drug uptake; method in brief: as §1
[26] = Drug uptake in Wistar rat mesenteric lymph at 10 mg/kg, po after 6 hrs; assay type: ADME, organism-based, Mesenteric lymph node; design: dose 10 mg/kg, route oral; conditions: read-out: Drug uptake; method in brief: as §1
[27] = Drug uptake in Wistar rat mesenteric lymph at 10 mg/kg, po after 1.7 hrs; assay type: ADME, organism-based, Mesenteric lymph node; design: dose 10 mg/kg, route oral; conditions: read-out: Drug uptake; method in brief: as §1
[28] = Drug uptake in Wistar rat mesenteric lymph at 10 mg/kg, po after 24.8 hrs; assay type: ADME, organism-based, Mesenteric lymph node; design: dose 10 mg/kg, route oral; conditions: read-out: Drug uptake; method in brief: as §1
[29] = Plasma concentration in Wistar rat at 10 mg/kg, po after 24 hrs; assay type: ADME, organism-based; design: dose 10 mg/kg, route oral
[30] = Volume of distribution at steady state in Wistar rat at 1 mg/kg, iv; assay type: ADME, organism-based; design: dose 1 mg/kg, route intravenous; conditions: in vivo, read-out: Vdss; method in brief: as §3
[31] = Plasma concentration in Wistar rat at 10 mg/kg, po after 24.8 hrs; assay type: ADME, organism-based; design: dose 10 mg/kg, route oral; method in brief: as §1
[32] = Plasma concentration in Wistar rat at 10 mg/kg, po after 2.3 hrs; assay type: ADME, organism-based; design: dose 10 mg/kg, route oral; method in brief: as §1
[33] = AUC (0 to 24 hrs) in Wistar rat at 10 mg/kg, po; assay type: ADME, organism-based; design: time < 24 hr, dose 10 mg/kg, route oral; conditions: plasma
[34] = Tmax in Wistar rat at 10 mg/kg, po; assay type: ADME, organism-based; design: dose 10 mg/kg, route oral; conditions: in vivo; method in brief: as §4
[35] = Cmax in Wistar rat at 10 mg/kg, po; assay type: ADME, organism-based; design: dose 10 mg/kg, route oral; conditions: in vivo; method in brief: as §4
[36] = Intrinsic clearance in Wistar rat hepatocytes assessed per 10^6 cells at 1 uM by LC-MS/MS analysis; assay type: ADME, cell-based, Hepatocyte; conditions: read-out: CLH
Method in brief: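 Male rat hepatocytes from two-step collagenase perfusion (viability ≥85%), plated at 5.0 × 10^5 viable cells/mL on collagen and preincubated ~3 h at 37 °C, 5% CO2. Compound at 1 µM final. Duplicate wells sampled at 0–24 h with methanol/0.3% SDS. LC-MS-MS (MRM). CLint from initial first-order disappearance rates.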

[37] = Plasma concentration in Wistar rat at 10 mg/kg, po after 6 days; assay type: ADME, organism-based; design: dose 10 mg/kg, route oral
Rattus norvegicus [38] = test: Lymphopenic activity in Wistar rat assessed as reduction in blood lymphocyte count at 10 mg/kg, po after 6 hrs; assay type: functional; design: scale not given: the % may be the effect or the level left; method in brief: as §2
Rattus norvegicus [39] = test: Lymphopenic activity in Wistar rat assessed as reduction in blood lymphocyte count at 10 mg/kg, po after 96 hrs; assay type: functional; design: scale not given: the % may be the effect or the level left; method in brief: as §2
Rattus norvegicus [40] = test: Lymphopenic activity in Wistar rat assessed as reduction in blood lymphocyte count at 10 mg/kg, po after 3 hrs; assay type: functional; design: scale not given: the % may be the effect or the level left; method in brief: as §2

- EC50 [1]: 2.4 nM
- AUC (Plasma [2]): 1880 ng/mL/h
- Cmax [3]: 9050 ng/mL
- logD [4]: 5.4
- Tmax [5]: 1.4 h
- AUC [6]: 31300 ng/mL/h
- Tmax [7]: 6.4 h
- EC50 [8]: 15 nM
- Cmax [9]: 376 ng/mL
SMILES: CCc1cc(-c2noc(-c3sc(CC)c4c3CCC(C)(C)C4)n2)cc(C)c1OC[C@@H](O)CO

- EC50 [1]: 1.4 nM
- Cmax [3]: 9530 ng/mL
- logD [4]: 4.9
- AUC (Plasma [10]): 16300 ng·h/mL
- Tmax [5]: 0.75 h
- AUC [11]: 60400 ng·h/mL
- Tmax [7]: 8 h
- EC50 [8]: 5.8 nM
- Cmax [9]: 813 ng/mL
SMILES: CCc1cc(-c2noc(-c3sc(CC)c4c3CCC(C)(C)C4)n2)cc(C)c1OCCNCCC(=O)O

- EC50 [1]: 4.6 nM
- concentration at 1 h [12]: 5790 ng/mL
- concentration at 1.7 h [13]: 58.1 ng/mL
- Cmax [3]: 8090 ng/mL
- concentration at 1 h [16]: 44.4 ng/mL
- concentration at 72 h [17]: 236 ng/mL
- clearance (Rattus norvegicus [18]): 2 mL/min/kg
- concentration at 3 h [19]: 8090 ng/mL
- half-life [20]: 21 h
- logD [4]: 4.3
- concentration at 6 h [21]: 911 ng/mL
- bioavailability [23]: > 33%
- concentration at 3 h [24]: 132 ng/mL
- concentration at 2.3 h [25]: 4600 ng/mL
- concentration at 6 h [26]: 4590 ng/mL
- AUC (Plasma [10]): 1660 ng·h/mL
- concentration at 1.7 h [27]: 4340 ng/mL
- concentration at 24.8 h [28]: 684 ng/mL
- Tmax [5]: 3 h
- concentration at 24 h [29]: 530 ng/mL
- Vd [30]: 3.5 L/kg
- AUC [11]: 70500 ng·h/mL
- Tmax [7]: 6 h
- concentration at 24.8 h [31]: 680 ng/mL
- concentration at 2.3 h [32]: 123 ng/mL
- AUC(0-t) at 24 h [33]: 28100 ng·h/mL
- Tmax [34]: 6 h
- Cmax [35]: 1450 ng/mL
- hepatocyte CLint at 1 µM [36]: 3.1 µL/min/1e6 cells
- EC50 [8]: 8.9 nM
- Cmax [9]: 911 ng/mL
- concentration at 144 h [37]: 66 ng/mL
SMILES: CCc1cc(-c2noc(-c3sc(CC)c4c3CCC(C)(C)C4)n2)cc(C)c1OC[C@@H](O)CNC(=O)CO
- Activity (Rattus norvegicus [14]): Active
- Activity (Rattus norvegicus [15]): Active
- Activity (Rattus norvegicus [22]): Active

SMILES: Cc1cc(-c2noc(-c3sc(C)c4c3C[C@@H]3[C@H]4C3(C)C)n2)cc(C)c1OCC(O)CNC(=O)CO (mixture of isomers)
- % change in blood lymphocyte count from predose (Rattus norvegicus [15]): -73%
- Activity (Rattus norvegicus [38]): -69%
- Activity (Rattus norvegicus [39]): 30%
- Activity (Rattus norvegicus [40]): -66%
